Here are results for 6 molecules from publication PMC3057608 (Cancer research, 2011).

Assay [1] deals with CAPAN1 cells. In words: Clonogenic assay, BRCA2-null cells. The class given is cell-based.
The test system of assay [2] is CAPAN1 cells. Put plainly: Neutral comet assay, BRCA2-null cells. In kind it is cell-based.
The test system of assay [3] is HCC1937 cells. In words: Neutral comet assay, BRCA1-null cells. The class given is cell-based.
The test system of assay [4] is HCC1937 cells. Put plainly: Clonogenic assay, BRCA1-null cells. The class given is cell-based.
Assay [5] concerns the target T1, DNA-PKcs (Homo sapiens, UniProt P78527). In words: DNA-PKcs kinase assay. The class given is biochemical. The conditions noted are these: for DNA-PKcs inhibition by truncated/mutant/phosphorylated peptide derivatives: alanine scanning and mutant peptides, DNA-PKcs kinase activity (Fig. 6A).
In assay [6] the target is T1, DNA-PKcs. Put plainly: Protease protection assay. The class given is biochemical. The conditions noted are these: 10 μM, trypsin 0.01% 8 min 37°C, immunoblot (Fig. 4H). On the technique in general: Immunoblotting shows a protein as a band on a membrane.
Assay [7] deals with T1, DNA-PKcs. Put plainly: ELISA of GNFRYLAPP/DNA-PKcs interaction. The class given is binding. The conditions noted are these: pure DNA-PK, 1 μM ATP, sonicated DNA, 37°C 1 h, fluorescence read-out (Fig. 4B). In a few lines: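 Bait wells: streptavidin plates coated with 100 ng biotinylated linearized pSP72 or 10 ng biotinylated test peptide (or biotinylated scrambled control), or adsorption plates coated with 250 units pure DNA-PK. After blocking, prey is added for 1 h at 37°C with 1 μM ATP, sonicated DNA (50 ng/μL) and protease/phosphatase inhibitors. Non-biotinylated test or scrambled peptide serves as competitor. DNA-PKcs is read with fluorophore-conjugated antibodies and peptide with FITC-streptavidin (1:500) on a fluorescence plate reader.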
A general note: ELISA stands for enzyme-linked immunosorbent assay.

The test system of another assay is M059J cells. Put plainly: Nuclear focus formation after irradiation, DNA-PK -/- cells. In kind it is cell-based. To be noted: 10 μM, 1 h after 3 Gy, FITC-streptavidin (Fig. 5A left). A digest of the protocol: (§1)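 Peptides at 10 μM are added to growth medium 72 h before irradiation or mock-irradiation (137Cs, 333 cGy per minute). Cells are grown on coverslips and fixed 3 min in ice-cold acetone:methanol 1:1 at set times after irradiation. They are blocked 1 h at room temperature in 5% goat serum, with primary reagents in 1% BSA overnight at 4°C and secondary reagents 1 h at room temperature. Foci are imaged by inverted fluorescence microscopy.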

In assay [8] the test system is Phosphorylated DNA-PKcs (T2609) in KS1767 cells. Put plainly: DNA-PKcs autophosphorylation. The class given is cell-based, human. To be noted: KS1767, 10 μM, 30 minutes after 3 Gy (Fig. 5B). In a few lines: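 Peptides, penetratin-fused test or scrambled control at 10 μM, are added to standard growth medium of KS1767 Kaposi sarcoma cells 72 h before irradiation or mock-irradiation. Irradiation uses a 137Cs source at 333 cGy per minute.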

The test system of a further assay is KS1767 cells. Put plainly: Nuclear focus formation after irradiation, DNA-PKcs +/+ cells. The class given is cell-based, human. To be noted: 10 μM. A digest of the protocol:
as §1

Where two headings read alike, the source gives them in different places.

As for `COc1cc(C=O)c([N+](=O)[O-])cc1OC` [DMNB, reference compound], the “radiosensitivity by clonogenic assay” value with CAPAN1 cells [1] and in the assay on HCC1937 cells [4] was “increased radiosensitivity” throughout. The “residual double-strand breaks by neutral comet assay” value in the assay on CAPAN1 cells [2] and in the assay with HCC1937 cells [3] was “increased residual double-strand breaks” throughout.

For the molecule GNFRYLAPP, the “phosphorylation of the peptide itself by DNA-PKcs” value on DNA-PKcs [5] (Fig. 4C) was “not phosphorylated”. Further, the “mode of DNA-PKcs inhibition” value at DNA-PKcs [5] (conclusion from binding, kinase and protease protection data) is “non-competitive inhibitor”. Besides, the “effect on DNA-PKcs phosphorylation of its p53-derived consensus substrate” value on DNA-PKcs [5] (pure DNA-PK, increasing molar ratios of peptide to substrate (Fig. 4C)) is “progressively inhibited”. In addition, on DNA-PKcs [6], the “effect on DNA-induced protection of DNA-PKcs from trypsin digestion” value is listed as “prevented the protection from trypsin digestion”. Moreover, the “interaction with DNA-PKcs by ELISA” value at DNA-PKcs [7] is “sufficient for attracting”.

As to GNFRYLAPP-pen, the “nuclear focus formation of biotinylated peptide” value with M059J cells is “did not form foci”; in the assay with KS1767 cells (KS1767 (DNA-PKcs +/+), 1 h after 3 Gy, FITC-streptavidin (Fig. 5A left)) it was “formed foci”. Further, the “radiosensitivity by clonogenic assay” value with CAPAN1 cells [1] (CAPAN1 (BRCA2-null), 10 μM, 72 h pre-incubation (Fig. 5D-E)) is reported as “increased radiosensitivity”; in the assay with HCC1937 cells [4] (HCC1937 (BRCA1-null), 10 μM, 72 h pre-incubation (Fig. 5D-E)), “increased radiosensitivity”. Besides, the “residual double-strand breaks by neutral comet assay” value in the assay on CAPAN1 cells [2] (CAPAN1 (BRCA2-null), 10 μM, 72 h pre-incubation, 3 and 6 hours after 6 Gy (Fig. 5C)) is “increased residual double-strand breaks”; with HCC1937 cells [3] (HCC1937 (BRCA1-null), 10 μM, 72 h pre-incubation, 3 and 6 hours after 6 Gy (Fig. 5C)), “increased residual double-strand breaks”. Moreover, the “phosphorylated DNA-PKcs (T2609) signal after irradiation” value in assay [8] is listed as “no signal was detected”. The “resolution of peptide foci over time after irradiation” value in the assay on KS1767 cells (KS1767, 3 Gy, majority of cells retaining foci as late as 12 hours (Fig. 5A right)) is “slow resolution”.

GSFRYL: the “DNA-PKcs inhibition by truncated/mutant/phosphorylated peptide derivatives” value at DNA-PKcs [5] was “abolished”.

Regarding GpSFRYL, the “DNA-PKcs inhibition by truncated/mutant/phosphorylated peptide derivatives” value on DNA-PKcs [5] is “reestablished DNA-PKcs inhibition”.

For the molecule “RYPAGLPFL [scrambled peptide, reference compound]”, the “interaction with DNA-PKcs by ELISA” value at DNA-PKcs [7] was “no detectable interaction”.
